# Screening results (PubChem)
# An excerpt weighted towards active compounds, which were near 4.9% of everything screened.
# STAT3 activator: STAT3 signaling activation; U3A cells, IL-6 STAT3-luciferase reporter, luminescence; 100% = signal with IL-6 EC80 alone; hit rate 0.91% among 190,000; activation (% of control), % at 5.6 µM;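 active = activation above the screen-wide mean of compound activation plus 3 SD, cut at about 130% in these data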;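 also: 0% = background luminescence of wells with medium and substrate only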
#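 Test system: STAT3-luciferase reporter U3A cells; Detection: reporter luminescence signal; Times: 1 h compound pre-exposure, 6 h IL-6 stimulation, 37 °C; Benchmarks: IL-6-only high control; Also added: IL-6 stimulus at 33 ng/mL final.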
# STAT1 act: increases IFN-gamma driven STAT1 reporter signal; NIH 3T3 STAT1-luciferase reporter, luminescence; 100% = IFN-gamma alone, no compound; activation (% of control), % at 5.5 µM; hit rate 2.6% among 200,000;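 active = activation above the screen-wide mean activation plus 3 SD, cut at about 130% in these data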;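 also: raw ratio to IFN-gamma control signal so 100% means no change and 0% no light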
# STAT1 inh: inhibitors of IFN-gamma induced STAT1 signaling; inhibition, % at 5.5 µM; AID 920; NIH 3T3 STAT1-luciferase reporter, luminescence; hit rate 0.35% among 200,000;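 active = inhibition above a set limit, the mean inhibition across all tested compounds plus 3 SD, cut at about 34% in these data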;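 also: 0% = IFN-gamma with DMSO and 100% = IFN-gamma with 300 µM nifuroxazide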
# FLuc inhib CS: Photinus pyralis luciferase inhibition counter-screen; inhibition, % at 10 µM; ATPLite firefly luciferase biochemical luminescence, 10 min; P08659; AID 1006; hit rate 1.5% among 200,000;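 active = inhibition above about 50% when tested at 10 µM, limit read from the data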
# Target sequence (P08659 whole entry, looked up): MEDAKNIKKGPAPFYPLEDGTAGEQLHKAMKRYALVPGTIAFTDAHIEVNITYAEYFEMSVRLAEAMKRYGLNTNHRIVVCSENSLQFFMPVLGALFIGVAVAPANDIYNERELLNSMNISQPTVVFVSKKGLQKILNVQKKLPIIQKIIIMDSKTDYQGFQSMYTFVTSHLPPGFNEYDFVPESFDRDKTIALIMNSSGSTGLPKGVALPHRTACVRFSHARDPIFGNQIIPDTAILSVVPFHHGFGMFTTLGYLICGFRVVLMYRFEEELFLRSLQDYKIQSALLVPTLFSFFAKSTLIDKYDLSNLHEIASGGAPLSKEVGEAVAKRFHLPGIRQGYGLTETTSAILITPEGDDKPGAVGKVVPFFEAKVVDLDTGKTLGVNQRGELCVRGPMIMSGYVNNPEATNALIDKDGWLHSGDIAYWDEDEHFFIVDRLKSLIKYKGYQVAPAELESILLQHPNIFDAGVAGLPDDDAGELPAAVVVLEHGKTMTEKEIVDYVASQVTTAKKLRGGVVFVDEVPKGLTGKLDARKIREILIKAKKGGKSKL
# FLuc act counter: firefly luciferase counter-screen for stimulation assays | P08659 | ATPlite luciferase biochemical, luminescence, 10 min; 0 = ATP-free wells, 1 = DMSO control | activation factor at 10 µM | 200,000 tested, under 10 active;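 active = luciferase activation factor, scaled between plate controls, of at least 2 with compound at 10 µM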
#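 Assay system: Luciferase/luciferin reagent mix; Medium: PBS as buffer for the ATP substrate; Dosing: test compounds dosed from 2 mM stocks in 100% DMSO; Times: 10 min, room temperature; Signal: luminescence from luciferase reaction; Read-out: luciferase activation; Controls: No-ATP low control, compound-free enzyme-plus-ATP high control.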
# STAT3 inh: STAT3 signaling inhibition; inhibition, % at 5.5 µM; hit rate 0.89% among 190,000; AID 862; U3A cells, IL-6 STAT3-luciferase reporter, luminescence; host cell line lacks STAT1;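 active = inhibition above the mean inhibition across all screened compounds plus 3 SD, cut at about 44% in these data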;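 also: 0% = DMSO only wells and 100% = 100 µM nifuroxazide control wells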
# STAT1 act conf: confirmation of STAT1 signaling activators. shares compounds with STAT1 act. NIH 3T3 STAT1-luciferase reporter, IFN-gamma potentiation, luminescence; 100% = IFN-gamma EC80 alone, no compound. activation (% of control), % at 5.7 µM. hit rate 97% among 1,200;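 active = activation above a set limit carried over from the earlier primary STAT1 screen, cut at about 140% in these data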;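 also: simple ratio to median IFN-gamma plus DMSO wells so 0% means no light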
# NFkB act STAT1ct: counter-screen for STAT1 activators: NF-kappaB activation; shares compounds with STAT1 act; HEK293T NF-kB luciferase reporter, TNF-alpha stimulated, luminescence; 100% = TNF-alpha with vehicle only; activation (% of control), % at 5.7 µM; hit rate 43% among 1,200; AID 1306;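 active = activation above the mean of solvent-only control wells plus 3 SD, set per campaign, cut at about 130% in these data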;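 also: TNF-alpha given at a submaximal dose yielding about 80% of full reporter signal; values are well signal over median control so 100% means no change and 0% no light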
# STAT3 act STAT1c: counter-screen for STAT1 activators: human STAT3 activation | shares compounds with STAT1 act | U3A cells STAT3-luciferase reporter, IL-6, luminescence; cells lack STAT1; 100 = IL-6 alone, no compound effect | activation (% of control), % at 5.7 µM | hit rate 46% among 1,200;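 active = activation above the solvent-only control well mean plus 3 SD, set per plate batch, cut at about 110% in these data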;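 also: 0% = no luminescence and 100% = median IL-6 plus DMSO wells; higher means more STAT3 reporter activation so hits are non-selective activators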
# The depositor's hits bear a star; nt = not tested or not shown.
SMILES,STAT3 activator,STAT1 act,STAT1 inh,FLuc inhib CS,FLuc act counter,STAT3 inh,STAT1 act conf,NFkB act STAT1ct,STAT3 act STAT1c
Cc1ccc(/C=N/N=C/c2ccc(C)s2)s1,86,177*,-87,74*,0.3,20,238*,120,99
CCOC(=O)C1(Cc2ccccc2Cl)CCN(C(=O)CN2CCOC2=O)CC1,108,160*,-69,-4,1,-4,172*,142*,117*
Cn1cccc1/C=C1\SC(=O)N(c2ccccc2)C1=O,86,159*,-66,52*,0.5,19,190*,129,102
O=C(O)c1ccc(N/N=C/c2cccc(F)c2)cc1,110,161*,-68,12,0.9,-12,203*,102,118*
CCOC(=O)c1cnn(-c2ncnc3c2cnn3Cc2ccccc2)c1N,87,98,3,nt,nt,18,nt,nt,nt
O=C(NC12CC3CC(CC(C3)C1)C2)c1ccc(-c2cccc(Cl)c2)o1,113,164*,-72,23,0.8,-12,210*,143*,128*
CCOC(=O)c1c(C)[nH]c(N=Nc2cccc(OC)c2)c1C,89,198*,-108,33,0.7,19,235*,144*,103
Cc1nc(NC(=O)c2ccc3c(c2)OCO3)ccc1Br,94,156*,-62,28,0.7,14,169*,127,97
c1nnc(-c2ccc3c(c2)OCO3)o1,104,104,-6,-4,1,2,nt,nt,nt
C[C@H](NS(=O)(=O)c1ccccc1)C(=O)OCC(=O)NC(=O)Nc1ccc2c(c1)OCCO2,104,107,-8,4,1,-2,nt,nt,nt
COc1ccc(NC(=O)c2c(F)c(F)c(F)c(F)c2F)cc1Cl,104,99,1,-2,1,-4,nt,nt,nt
O=C(Nc1nc2ccccc2s1)NC1CCCCC1,93,161*,-68,46,0.5,18,226*,132,117*
Clc1ccc2c(c1)C(c1cccs1)=NNC(c1cccnc1)=N2,99,102,-2,-2,1,12,nt,nt,nt
Cc1ccc(C(=O)COC(=O)c2ccc(O)cc2)cc1,107,153*,-57,33,0.7,-7,170*,121,122*
O=[N+]([O-])c1cc([N+](=O)[O-])c2c(=Nc3ccccc3)n(-c3ccccc3)n(O)c2c1,98,86,14,-2,1,5,nt,nt,nt
COCC(C)Nc1nc(C)c(C(C)=O)s1 (stereo not given),99,105,-7,-6,1.1,6,nt,nt,nt
C=CCN(C(=O)C1=NN(C2CCS(=O)(=O)C2)C(=O)CC1)c1nc(-c2ccc([N+](=O)[O-])cc2)cs1 (stereo not given),104,121,-24,2,1,0,nt,nt,nt
COc1ccc(Nc2nc(-c3cccs3)cs2)cc1,92,182*,-90,42,0.6,13,214*,151*,122*
O=C(CSc1nc2ccccc2c(=O)n1NC(=O)c1ccccc1)c1ccccc1,113,151*,-55,10,0.9,-11,159*,125,125*
O=C(Nc1cnc2ccccc2c1)c1ccco1,73,152*,-58,23,0.8,35,183*,105,90
COc1ccc(-n2ncc3c(NCC(C)C)ncnc32)cc1,82,166*,-69,71*,0.3,26,260*,118,98
Cc1cccc(C)c1NC(=S)NCCSc1ccc(Cl)cc1,108,101,-3,-10,1.1,0,nt,nt,nt
Cn1c(SCc2cccnc2)nc2c(c1=O)SCC2,102,91,7,-2,1,2,nt,nt,nt
Cc1ccc2nc(N3C(=O)C(O)=C(C(=O)c4cc5ccccc5o4)C3c3cccs3)sc2c1 (stereo not given),110,154*,-56,29,0.7,-2,162*,124,123*
Cc1nc2c(-c3ccccc3)c(C)nn2c(N)c1-c1ccccc1,94,159*,-65,68*,0.3,10,206*,141*,110
SMILES,STAT3 activator,STAT1 act,STAT1 inh,FLuc inhib CS,FLuc act counter,STAT3 inh,STAT1 act conf,NFkB act STAT1ct,STAT3 act STAT1c
Cc1c(CN2CCc3c([nH]c4ccccc34)C2C2CCCCC2)cnn1C (stereo not given),126,94,6,-6,1.1,-25,nt,nt,nt
CCOc1ccc(C(=O)Nc2ccc3c(c2)OCO3)cc1OCC,106,105,-6,-2,1,-3,nt,nt,nt
Cc1cc(C(=O)CN2C(=O)c3ccccc3C2=O)c(C)n1Cc1cccs1,86,161*,-66,62*,0.4,19,193*,107,110
Cc1ccc(-c2cc3nc(C)cc(NCc4ccco4)n3n2)cc1,105,151*,-56,68*,0.3,-1,172*,114,109
O=C(Nc1ccon1)c1ccc(OC2CCCC2)cc1,86,155*,-62,59*,0.4,19,166*,129,114*
Cc1ccc(-c2nc3sc4c(c3c(=O)n2N)CCCC4)cc1,93,178*,-90,12,0.9,8,224*,143*,105
Cn1nnc(NC(=O)c2ccc3ccccc3c2)n1,90,100,-9,24,0.8,15,nt,nt,nt
CC(C)(C)c1ccc(C(=O)NCC(=O)OCc2ccc([N+](=O)[O-])cc2)cc1,108,96,4,-3,1,-10,nt,nt,nt
COc1ccc(N=c2sc3ccccc3n2C)cc1,111,151*,-56,12,0.9,-10,208*,135*,111*
CCOC(=O)c1sc(NC(=O)Nc2ccccc2)cc1C,95,189*,-100,84*,0.2,6,222*,123,107
CCC(CO)n1c(=S)[nH]c2cc(OC)c(OC)cc2c1=O (stereo not given),98,99,0,-3,1,4,nt,nt,nt
CCc1ccc(NC(=S)N(CCN(C)C)C(C)c2ccncc2)cc1 (stereo not given),88,100,-1,-5,1.1,16,nt,nt,nt
O=C(NN=C1CCCC1)c1cccs1,112,156*,-64,-4,1,-14,114,109,100
CCOC(=O)C1(CCCc2ccccc2)CCN(Cc2cn(CC)nc2C)CC1,105,78,22,2,1,1,nt,nt,nt
CCOC(=O)c1c(C)[nH]c(C(=O)OCCOc2ccccc2C)c1C,118,159*,-65,7,0.9,-14,183*,125,123*
